How the values were obtained:
[1] = Therapeutic index, ratio of CC50 for human MT2 cells to EC50 for recombinant HIV1 expressing Rep-Rluc Sac II; type: cell-based; details: read-out: Ratio CC50/EC50
How it was run: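 Therapeutic index computed as CC50 (XTT viability of uninfected MT-2 cells, serial dilutions) over EC50 (luciferase output after 5-day infection of MT-2 cells with HIV-1 NL-Rluc in the presence of compounds). Each input is averaged from two to four experiments.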

[2] = tested on: Human immunodeficiency virus 1; test: Antiviral activity against recombinant HIV1 expressing Rep-Rluc Sac II infected in human MT2 cells after 5 days by luciferase reporter gene assay; type: functional, organism-based; details: Human immunodeficiency virus 1, MT2, 120 h
How it was run: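 MT-2 human lymphocytes infected with recombinant HIV-1 NL-Rluc (Rep-Rluc Sac II) in the presence of compounds; 5-day incubation, then cells processed and virus growth quantified by expressed luciferase. EC50 values averaged from two to four experiments.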

[3] = Cytotoxicity against human MT2 cells by XTT assay; type: cell-based
How it was run: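 Uninfected MT-2 cells, run in parallel with the antiviral screen, exposed to serially diluted compounds; viability read by XTT assay. CC50 averaged from two to four experiments.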

Row | EC50 [2] [µM] | SMILES | selectivity ratio [1] | CC50 [3] [µM]
1 | 0.8 | CC1=C(Cc2cc(O)c(C=O)cc2O)[C@@]2(C)CC[C@H](Br)C(C)(C)[C@@H]2CC1 | 5 | 4
2 | 50 | CC1=CC[C@H]2C(C)(C)[C@@H](Br)CC[C@]2(C)[C@@H]1Cc1cc(O)c(CC(=O)O)cc1O [PEYSSONOIC ACID A] | > 2 | > 100
3 | 0.5 | C=C1CC[C@H]2C(C)(C)[C@@H](Br)CC[C@]2(C)[C@H]1Cc1cc(O)c(C=O)cc1O | 4 | 2
4 | 0.9 | CC1=CC[C@H]2C(C)(C)[C@@H](Br)CC[C@]2(C)[C@@H]1Cc1cc(O)c(C=O)cc1O | 4 | 4
5 | 1 | C=C1CC[C@H]2C(C)(C)[C@@H](Br)CC[C@]2(C)[C@@H]1Cc1cc(O)c(C=O)cc1O [PEYSSONOL A] | 4 | 4
6 | 0.7 | C=C1CC[C@@H]2C(C)(C)[C@@H](Br)CC[C@]2(C)[C@@H]1Cc1cc(O)c(C=O)cc1O | 7 | 5
7 | 0.5 | C=C1CC[C@@H]2C(C)(C)[C@@H](Br)CC[C@]2(C)[C@H]1Cc1cc(O)c(C=O)cc1O | 8 | 4

Continued, compound first:

Row | SMILES | EC50 [2] [µM] | selectivity ratio [1] | CC50 [3] [µM]
8 | CC1(C)CCC[C@@]2(C)[C@H]1CC[C@@]1(C)OC(=O)OC[C@@H]21 | 2 | 17 | 30
9 | CC1(C)[C@@H](Cl)CC[C@@]2(C)[C@H]1CC[C@@]1(C)OC(=O)OC[C@@H]21 | 10 | 4 | 40
10 | CC(=O)OC[C@@H]1[C@@]2(C)CC[C@H](Br)C(C)(C)[C@H]2CC[C@]1(C)O | 20 | 3 | 70
11 | CC1(C)[C@@H](Br)CC[C@@]2(C)[C@H]1CC[C@@]1(C)Oc3cc(C=O)c(O)cc3C[C@@H]21 | 1 | 5 | 5
12 | O=Cc1cc(O)c(CC2CCCCC2)cc1O | 4 | > 25 | > 100
13 | CC1(C)[C@@H](Br)CC[C@]2(C)[C@H]3COC(=O)O[C@]3(C)CC[C@@H]12 | 10 | > 10 | > 100
14 | CC1(C)[C@@H](I)CC[C@@]2(C)[C@H]1CC[C@@]1(C)OC(=O)OC[C@@H]21 | 5 | 6 | 30
15 | CC(=O)OC[C@@H]1[C@@]2(C)CC[C@H](Br)C(C)(C)[C@@H]2CC[C@@]1(C)O | 10 | 3 | 40
16 | CC1(C)[C@@H](Br)CC[C@@]2(C)[C@H]1CC[C@@](C)(O)[C@H]2CO | 2 | 44 | 90
17 | CC1(C)[C@@H](Br)CC[C@@]2(C)[C@H]1CC[C@@]1(C)OC(=O)OC[C@@H]21 | 4 | 23 | 90
18 | CC1(C)[C@H]2CC[C@]3(C)OC(=O)OC[C@@H]3[C@@]2(C)CC[C@@H]1Br | 7 | 9 | 70
19 | CC1(C)[C@H]2CC[C@]3(C)OC(=O)OC[C@H]3[C@@]2(C)CC[C@@H]1Br | 9 | > 11 | > 100
20 | CC(=O)OC[C@H]1[C@@]2(C)CC[C@H](Br)C(C)(C)[C@H]2CC[C@]1(C)O | 40 | > 2 | > 100
21 | CC(=O)OC[C@H]1[C@@]2(C)CC[C@H](Br)C(C)(C)[C@@H]2CC[C@@]1(C)O | 10 | 8 | 90
22 | Cc1cc(O)c(C=O)cc1O | 10 | 3 | 30

— ChEMBL document CHEMBL2346495, “Evaluation of HIV-1 inhibition by stereoisomers and analogues of the sesquiterpenoid hydroquinone peyssonol A” (Bioorg Med Chem Lett, 2013)
